In PubChem BioAssay AID2152 (The Scripps Research Institute Molecular Screening Center, 2009):
Among all 2,300 compounds or so, about 25 (1%) were called active. For the sample, actives were picked, then their nearest neighbours and some compounds at random. A number with no mark means an inactive call.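 Rule for the calls: active = mean inhibition over three replicate wells above the hit threshold derived in the earlier primary screen (cut at about 45% in these data); inactive = the rest.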

Tested on: Hepatitis C virus core protein (core106 dimerization)
Experiment: inhibitors of HCV core protein dimerization, confirmation, biochemical, TR-FRET, triplicate (AID 2152);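 note: 0% = DMSO wells and 100% = unlabelled core106 competitor control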
Conditions: TR-FRET GST-/Flag-core106 dimerization, HTRF; at 5 µM; active compounds read high
Summary of the method: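 Material: GST- and Flag-tagged HCV core106 peptides, dimerization via antibody TR-FRET. Medium: HEPES/KF buffer, pH 7.45. Doses: one 5 µM dose, 0.5% DMSO. Times: 4 h incubation, 22.5 °C. Detection: TR-FRET, excitation 340 nm, emission 671 and 617 nm. Measure: percent inhibition from emission ratio. Controls: unlabelled core106 and DMSO wells.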

Row | SMILES | inhibition
1 | COc1ccc(-n2c(-c3ccccc3)nc(=S)c3c2CCCC3)cc1 | 33.8%
2 | CC(C)Cc1nc(N2CCN(C(=O)c3ccco3)CC2)c(C#N)c2c1CCC2 | -9.13%
3 | COc1ccccc1/C=c1\sc2nc(-c3ccco3)nn2c1=O | 8.15%
4 | COc1ccc(C=O)cc1COc1ccc(F)cc1F | -6.06%
5 | Cc1nc2nc(SCC(=O)NCCCN3CCCCCC3)nn2c(C)c1Cc1ccccc1 | 13.3%
6 | Cc1ccc(-c2csc(C3=C(O)CN(NC(=O)c4ccc([N+](=O)[O-])cc4)C3=N)n2)cc1 | 6.2%
7 | CCCc1nc2sc3c(SCC(=O)NCc4ccco4)ncnc3c2c2c1CCC2 | 15.9%
8 | c1ccc(-c2cc(-c3nn4c(-c5ccco5)nnc4s3)c3ccccc3n2)cc1 | 16.7%
9 | N#CC1=C(N)SC(N)=C(C#N)C1c1ccnc2ccccc12 | 46.8% (active)
10 | O=C(/C=C/c1ccc2ccccc2n1)N1CCN(c2ccccc2)CC1 | -3.48%
11 | Cc1ccc(C2C(C#N)=C(N)SC(N)=C2C#N)c(C)c1 | 58% (active)
12 | COc1cccc(NC(=S)Nc2cc(C)cc(C)n2)c1 | 72.9% (active)
13 | COC(=O)c1ccccc1NC(=O)CN1C(=O)C2CCCN2c2ncc(Cl)cc21 (stereo not drawn) | 4.11%
14 | CC1(O)C(=O)C=C2C=C(c3ccc(C#N)cc3)OC=C2C1=O (stereo not drawn) | 55% (active)
15 | Cc1ccc(NC(=O)CN2C(=O)N/C(=C/c3ccco3)C2=O)cc1 | -4.53%
16 | COc1ccc(C(=S)N2CCOCC2)cc1OC(=O)c1cc([N+](=O)[O-])c(C)c([N+](=O)[O-])c1 | 3.86%
17 | Cc1csc(SCC(=O)Nc2sc3c(c2C#N)CCC3)n1 | -4.85%
18 | COc1cccc(-n2c(SCC(=O)Nc3cc(C)on3)nc3c([nH]c4ccccc43)c2=O)c1 | -2.22%
19 | O=C1COc2ccc(C(=O)COC(=O)/C=C/c3ccc(Br)o3)cc2N1 | 35.5%
20 | COc1cc(OC)c(NC(=O)CN(C)S(=O)(=O)c2ccc(-c3ccc(=O)[nH]n3)s2)cc1Cl | -0.24%
21 | N#Cc1ccsc1NC(=O)COc1ccc(-c2nnco2)cc1 | 3.2%
22 | O=C(OCC(=O)N1CCN(C(=O)c2ccco2)CC1)c1cc(-c2ccco2)nc2ccccc12 | 30.6%
23 | Cc1ccc(C)c(S(=O)(=O)N2CCC(c3nc4c(nnn4Cc4ccc5c(c4)OCCO5)c(=O)[nH]3)CC2)c1 | 7.31%
